Calls of active or inactive are those of the source.
Key:
PBMC [1] = assay: Cytotoxicity in human PBMC assessed as reduction in cell viability at 250 nM relative to control; assay type: cell-based
PBMC [2] = assay: Antiinflammatory activity in human PBMC assessed as reduction in anti-CD3/CD28 antibody-stimulated IFN-gamma expression at 250 nM preincubated for 1 hr followed by anti-CD3/CD28 antibody stimulation measured after 24 hrs in presence of KZR-504 by ELISA; assay type: functional, cell-based
In short: (§1)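 Healthy-donor PBMC, thawed from cryopreservation, 250 000 cells/well in RPMI 1640/5% FBS. Pretreated 1 h at 37 °C with compound alone or combined (0.1% DMSO final), washed 4 times, then stimulated 24 h with anti-CD3 and anti-CD28 antibodies. TNFα and IFNγ in supernatants by electrochemiluminescent ELISA; expressed relative to DMSO-treated controls (n = 6).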

PBMC [3] = assay: Antiinflammatory activity in human PBMC assessed as reduction in anti-CD3/CD28 antibody-stimulated TNF-alpha expression at 250 nM preincubated for 1 hr followed by anti-CD3/CD28 antibody stimulation measured after 24 hrs in presence of KZR-504 by ELISA; assay type: functional, cell-based; in short: as §1
PBMC [4] = assay: Antiinflammatory activity in human PBMC assessed as reduction in LPS-stimulated IL-6 expression at 125 nM preincubated for 1 hr followed by LPS stimulation measured after 24 hrs by ELISA; assay type: functional, cell-based
In short: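 Cryopreserved healthy-donor PBMC in RPMI 1640 with 5% heat-inactivated FBS, 250 000 cells/well. Compound (0.1% DMSO final) for 1 h at 37 °C, 5% CO2, then 4 washes with medium. Stimulated with 1 μg/mL LPS for 24 h; supernatant TNFα, IL-6 and IL-12/23p40 by electrochemiluminescent immunoassay. Mean level relative to DMSO controls, n = 6.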

Mus musculus [5] = assay: In vivo inhibition of LMP2 in Balb/c mouse splenocytes at 20 mg/kg, iv followed by dosing repeat on day 6, 8, 11, 13 and 15 and co-treated with 5 mg/kg, iv KZR-504 and measured on 1 hr post last dose; assay type: functional, organism-based
In short: (§2)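 BALB/c mice dosed iv bolus in 10% sulfobutyl ether−β-cyclodextrin/10 mM sodium citrate pH 3.5; tissues taken 1 h after administration. Splenocytes strained and red cells lysed; kidney frozen, then bead-homogenized. Hypotonic lysate (20 mM Tris pH 8, 5 mM EDTA) at 1 mg/mL (spleen) or 5 mg/mL (kidney) run in the ProCISE active-site ELISA. Background-subtracted, protein-normalized activity relative to vehicle animals; n = 3.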

[6] = molecular target: T1, Proteasome subunit beta type-8 (Homo sapiens) (UniProt P28062); assay: Inhibition of LMP7 in human PBMC at 125 nM in presence of KZR-504 by ELISA
T1 sequence (whole entry): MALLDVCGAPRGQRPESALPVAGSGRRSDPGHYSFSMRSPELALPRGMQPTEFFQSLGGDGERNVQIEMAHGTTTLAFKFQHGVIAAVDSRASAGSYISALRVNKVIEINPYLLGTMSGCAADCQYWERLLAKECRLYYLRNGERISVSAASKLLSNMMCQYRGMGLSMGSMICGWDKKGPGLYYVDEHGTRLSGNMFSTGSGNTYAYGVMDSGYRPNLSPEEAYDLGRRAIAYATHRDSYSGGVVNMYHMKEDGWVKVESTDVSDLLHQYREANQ
In short: (§3)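 Cryopreserved healthy-donor human PBMC in RPMI 1640 with 5% heat-inactivated FBS, exposed to compound (0.1% DMSO final) for 1 h at 37 °C, 5% CO2, then washed. Subunit-specific active-site occupancy read by ProCISE: biotinylated active-site probe binding, denaturation, streptavidin capture, subunit-specific antibody and HRP chemiluminescence. Signal normalized to protein and expressed relative to DMSO controls.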

PBMC [7] = assay: Antiinflammatory activity in human PBMC assessed as reduction in anti-CD3/CD28 antibody-stimulated IFN-gamma expression at 125 nM preincubated for 1 hr followed by anti-CD3/CD28 antibody stimulation measured after 24 hrs by ELISA; assay type: functional, cell-based; in short: as §1
Mus musculus [8] = assay: In vivo inhibition of LMP2 in Balb/c mouse splenocytes at 20 mg/kg, iv followed by dosing repeat on day 6, 8, 11, 13 and 15 and measured on 1 hr post last dose; assay type: functional, organism-based; in short: as §2
PBMC [9] = assay: Antiinflammatory activity in human PBMC assessed as reduction in anti-CD3/CD28 antibody-stimulated TNF-alpha expression at 125 nM preincubated for 1 hr followed by anti-CD3/CD28 antibody stimulation measured after 24 hrs in presence of KZR-504 by ELISA; assay type: functional, cell-based; in short: as §1
PBMC [10] = assay: Antiinflammatory activity in human PBMC assessed as reduction in anti-CD3/CD28 antibody-stimulated IFN-gamma expression at 125 nM preincubated for 1 hr followed by anti-CD3/CD28 antibody stimulation measured after 24 hrs in presence of KZR-504 by ELISA; assay type: functional, cell-based; in short: as §1
[11] = Toxicity in Balb/c mouse assessed as effect on cage-side observations at 20 mg/kg, iv followed by dosing repeat on day 6, 8, 11, 13 and 15 and measured until day 18; assay type: organism-based; conditions: in vivo
[12] = molecular target: T2, Proteasome subunit beta type-9 (Homo sapiens) (UniProt P28065); assay: Inhibition of LMP2 in human PBMC at 125 nM in presence of KZR-504 by ELISA
T2 sequence (whole entry): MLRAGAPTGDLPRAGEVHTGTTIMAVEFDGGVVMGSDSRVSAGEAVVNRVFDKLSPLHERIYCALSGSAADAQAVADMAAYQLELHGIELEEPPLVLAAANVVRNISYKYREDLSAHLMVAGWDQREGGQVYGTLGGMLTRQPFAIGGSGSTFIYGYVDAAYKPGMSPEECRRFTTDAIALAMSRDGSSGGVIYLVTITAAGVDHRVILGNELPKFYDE

PBMC [13] = assay: Antiinflammatory activity in human PBMC assessed as reduction in anti-CD3/CD28 antibody-stimulated TNF-alpha expression at 125 nM preincubated for 1 hr followed by anti-CD3/CD28 antibody stimulation measured after 24 hrs by ELISA; assay type: functional, cell-based; in short: as §1
[14] = Toxicity in Balb/c mouse assessed as effect on cage-side observations at 20 mg/kg, iv followed by dosing repeat on day 6, 8, 11, 13 and 15 and co-treated with 5 mg/kg, iv KZR-504 and measured until day 18; assay type: organism-based; conditions: in vivo
[15] = molecular target: T3, Proteasome subunit beta type-10 (Homo sapiens) (UniProt P40306); assay: Inhibition of MECL1 in human PBMC at 125 nM in presence of KZR-504 by ELISA; in short: as §3
T3 sequence (whole entry): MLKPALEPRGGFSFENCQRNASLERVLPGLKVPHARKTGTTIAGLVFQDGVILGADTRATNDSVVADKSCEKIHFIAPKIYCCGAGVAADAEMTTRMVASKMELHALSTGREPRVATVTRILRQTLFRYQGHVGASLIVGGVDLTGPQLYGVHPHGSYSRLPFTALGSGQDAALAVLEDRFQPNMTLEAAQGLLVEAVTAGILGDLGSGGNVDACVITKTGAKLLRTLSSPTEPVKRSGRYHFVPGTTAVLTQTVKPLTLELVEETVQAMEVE

Cc1ccc(CC[C@H](NC(=O)[C@H](Cc2ccccc2)NC(=O)[C@H](CC(C)C)NC(=O)CN2CCCCCC2)C(=O)[C@@]2(C)CO2)cc1
inactive: Activity (PBMC [2]) | Activity (PBMC [3])
30%: Activity (PBMC [1])

COc1ccc(C[C@H](NC(=O)[C@@H](C)NC(=O)[C@H]2CC[C@H](O)CC2)C(=O)N[C@@H](CC2=CCCC2)C(=O)[C@@]2(C)CO2)cc1
Non-Toxic: Activity [11] | Activity [14]
active: inhibition (Mus musculus [5]) | inhibition [6] | Activity (PBMC [7]) | inhibition (Mus musculus [8]) | Activity (PBMC [9]) | Activity (PBMC [10]) | inhibition [12] | Activity (PBMC [13]) | inhibition [15]
inactive: Activity (PBMC [4])

Source: ChEMBL document CHEMBL4411269, “Required Immunoproteasome Subunit Inhibition Profile for Anti-Inflammatory Efficacy and Clinical Candidate KZR-616 ((2 S,3 R)- N-(( S)-3-(Cyclopent-1-en-1-yl)-1-(( R)-2-methyloxiran-2-yl)-1-oxopropan-2-yl)-3-hydroxy-3-(4-methoxyphenyl)-2-(( S)-2-(2-morpholinoacetamido)propanamido)propenamide)” (J Med Chem, 2018)
